Source: ChEMBL document CHEMBL4689842, “EUbOPEN Chemogenomics Library wave 1” (2021)
Where “and” joins values, the source holds several entries; their conditions need not be identical. Identical values can stand only once.

How the values were obtained:
Assay type in all cases: toxicity, cell-based
[1] = test system: HEK-293T; assay: Multiplex assay against HEK293T; conditions: human, 48 h, 10 µM, compound concentration 10 uM;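 on Population Tubulin-Different-Phenotype (%): share of the cells with healthy nuclei that show this phenotype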
Method in brief: (§1)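 Tubulin, mitochondrial-mass and membrane-permeability phenotypes are per cents of healthy-nucleus cells. Cells were gated by CellPathfinder machine learning into Hoechst high-intensity objects or normal cells, normal cells into healthy, pyknosed or fragmented nuclei, and pyknosed cells into mitotic or apoptotic. Before that, live cells stained at seeding with Hoechst33342, BioTracker Green Microtubule Cytoskeleton Dye, MitoTracker Red and Annexin V Alexa Fluor 680 were imaged on a CQ1 microscope at 37°C and 5% CO2 after compound addition.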

[2] = test system: U2OS; assay: Multiplex assay against U2OS; conditions: human, 10 µM, compound concentration 10 uM; method in brief: as §1
[3] = test system: HEK-293T; assay: Incucyte cell viability with HEK293T; conditions: human, 10 µM, compound concentration 10 uM; further: filed as whole numbers so only -1 and 0 and 1 occur
[4] = test system: Fibroblast; assay: Incucyte cell viability with human fibroblast; conditions: 10 µM, compound concentration 10 uM; further: filed as whole numbers so only -1 and 0 and 1 occur
[5] = 6 h, replicate number 1, timepoint 6 hours
[6] = 12 h, replicate number 1, timepoint 12 hours
[7] = 18 h, replicate number 1, timepoint 18 hours
[8] = 24 h, replicate number 1, timepoint 24 hours

## C1=N/C2=N/c3ccc(OCCN4CCCC4)c(c3)COC/C=C\COCc3cccc(c3)C(=C1)N2
[1]; replicate 1
  Population Hoechst High Intensity Objects (%): 26%
  Population Membrane Permeable-Phenotype (%): 0%
  Population Mitochondria Different-Phenotype (%): 0%
  Population Mitotic Cells (%): 12%
  Population Normal (%): 73%
  Population Pyknosed Nuclei (%): 62%
  Population Tubulin-Different-Phenotype (%): 0%
  Total Cell Count: 253
[1]; replicate 2
  Population Fragmented Nuclei (%): 17%
  Population Healthy Nuclei (%): 18%
  Population Hoechst High Intensity Objects (%): 15%
  Population Membrane Permeable-Phenotype (%): 3%
  Population Mitochondria Different-Phenotype (%): 81%
  Population Normal (%): 84%
  Population Pyknosed Nuclei (%): 64%
  Population Tubulin-Different-Phenotype (%): 96%
  Total Cell Count: 212
[2]; 12 h, replicate 1
  Population Apoptotic (%): 87% and 88% and 55%
  Population Fragmented Nuclei (%): 35% and 19% and 20%
  Population Hoechst High Intensity Objects (%): 6% and 13%
  Population Normal (%): 93% and 86%
  Population Pyknosed Nuclei (%): 44% and 67% and 25%
  Population Tubulin-Different-Phenotype (%): 94% and 60%
  Total Cell Count: 194 and 177 and 149
[2]; 12 h, replicate 2
  Population Apoptotic (%): 90% and 68%
  Population Fragmented Nuclei (%): 53% and 29%
  Population Hoechst High Intensity Objects (%): 16% and 10% and 7%
  Population Normal (%): 83% and 89% and 92%
  Population Pyknosed Nuclei (%): 27% and 53% and 22%
  Population Tubulin-Different-Phenotype (%): 55% and 100% and 43%
  Total Cell Count: 154 and 71 and 158
[2]; 24 h, replicate 1
  Population Apoptotic (%): 98% and 82%
  Population Fragmented Nuclei (%): 23% and 31% and 11%
  Population Hoechst High Intensity Objects (%): 14% and 15%
  Population Mitochondria Different-Phenotype (%): 100% and 88% and 63%
  Population Normal (%): 85% and 84%
  Population Pyknosed Nuclei (%): 75% and 54% and 32%
  Population Tubulin-Different-Phenotype (%): 100% and 88% and 69%
  Total Cell Count: 179 and 191 and 200
[2]; 24 h, replicate 2
  Population Apoptotic (%): 100% and 96% and 88%
  Population Membrane Permeable-Phenotype (%): 50% and 81% and 33%
  Population Mitochondria Different-Phenotype (%): 20% and 57%
  Population Mitotic Cells (%): 0% and 3% and 11%
  Population Normal (%): 83% and 67% and 90%
  Population Tubulin-Different-Phenotype (%): 40% and 61%
  Total Cell Count: 154 and 69 and 193
[2]; 48 h, replicate 1
  Population Apoptotic (%): 100%
  Population Fragmented Nuclei (%): 28%
  Population Healthy Nuclei (%): 1%
  Population Hoechst High Intensity Objects (%): 16%
  Population Membrane Permeable-Phenotype (%): 100%
  Population Mitochondria Different-Phenotype (%): 100%
  Population Mitotic Cells (%): 0%
  Population Normal (%): 83%
  Population Pyknosed Nuclei (%): 70%
  Population Tubulin-Different-Phenotype (%): 100%
  Total Cell Count: 162
[2]; 48 h, replicate 2
  Population Fragmented Nuclei (%): 19%
  Population Healthy Nuclei (%): 33%
  Population Hoechst High Intensity Objects (%): 37%
  Population Membrane Permeable-Phenotype (%): 92%
  Population Mitochondria Different-Phenotype (%): 92%
  Population Normal (%): 62%
  Population Pyknosed Nuclei (%): 47%
  Population Tubulin-Different-Phenotype (%): 92%
  Total Cell Count: 70
[3]; [5]
  Growth Rate: 0
[3]; [6]
  Growth Rate: 0
[3]; [7]
  Growth Rate: 0
[3]; [8]
  Growth Rate: 0
[4]; [5]
  Growth Rate: 0
[4]; [6]
  Growth Rate: 0
[4]; [7]
  Growth Rate: 0
[4]; [8]
  Growth Rate: 0
